Calls of active or inactive are those of the source. The calls are words filed in the database; no cut-off is given here.
Assays:
[1] = system: Rattus norvegicus; assay: Hypotensive activity in anaesthetized albino rat assessed as change in systolic arterial blood pressure at 5 mg/kg, ip up to 60 mins; assay type: functional, organism-based; set-up: dose 5 mg/kg
In short: (§1)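 Male adult albino rats (groups of 6) anaesthetised with urethane 1.75–2.0 g/Kg i.p. Test agent given i.p. at 5 mg/Kg, dissolved in tween 80 and diluted 1:3 with distilled water. A solvent-treated group served as control. Arterial pressure was recorded via a cannula and pressure transducer on a chart oscillograph at 5, 15, 30 and 60 min. Statistics by one-way ANOVA or unpaired t test.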

[2] = system: Rattus norvegicus; assay: Hypotensive activity in anaesthetized albino rat assessed as change in diastolic arterial blood pressure at 5 mg/kg, ip up to 60 mins; assay type: functional, organism-based; set-up: dose 5 mg/kg; in short: as §1
[3] = system: Rattus norvegicus; assay: Toxicity in anaesthetized albino rat assessed as change in heart rate at 5 mg/kg, ip after 5 mins relative to control; assay type: organism-based; set-up: dose 5 mg/kg, route intraperitoneal; details: in vivo
In short: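 Urethane-anaesthetised (1.75–2.0 g/Kg i.p.) male albino rats, 6 per group, received 5 mg/Kg i.p. in tween 80/distilled water (1:3); solvent-treated controls. Heart rate was taken from a lead II ECG at 5 min after injection (also 15, 30, 60 min). Analysed by ANOVA or unpaired t test.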

[4] = system: Rattus norvegicus; assay: Hypotensive activity in anaesthetized albino rat assessed as reduction of adrenaline-induced increase in systolic arterial blood pressure at […], iv administered 30 mins before adrenaline challenge measured after 30 mins relative to control; assay type: functional; set-up: scale not given: the % may be the effect or the level left
In short: (§2)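 Anaesthetised male albino rats (urethane 1.75–2.0 g/Kg i.p.; n=6 per group). Adrenaline (3/Kg i.v.) pressor response was recorded alone, 30 min before i.p. injection of the test agent (5 mg/Kg in tween 80/water). The adrenaline challenge was repeated 30 min and 1 h after dosing. Systolic and diastolic pressure were recorded via a cannulated artery and transducer.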

[5] = system: Rattus norvegicus; assay: Hypotensive activity in anaesthetized albino rat assessed as change in systolic arterial blood pressure at 5 mg/kg, ip after 5 mins relative to control; assay type: functional; details: route intraperitoneal; in short: as §1
[6] = system: Rattus norvegicus; assay: Hypotensive activity in anaesthetized albino rat assessed as change in systolic arterial blood pressure at 5 mg/kg, ip after 60 mins relative to control; details: route intraperitoneal
[7] = system: Rattus norvegicus; assay: Hypotensive activity in anaesthetized albino rat assessed as change in diastolic arterial blood pressure at 60 mg/kg, ip after 5 mins relative to control; assay type: functional; details: route intraperitoneal
[8] = system: Rattus norvegicus; assay: Hypotensive activity in anaesthetized albino rat assessed as change in diastolic arterial blood pressure at 5 mg/kg, ip after 30 mins relative to control; details: route intraperitoneal
[9] = system: Rattus norvegicus; assay: Toxicity in anaesthetized albino rat assessed as change in heart rate at 30 mg/kg, ip after 5 mins relative to control; assay type: organism-based; set-up: dose 30 mg/kg, route intraperitoneal; details: in vivo
[10] = system: Rattus norvegicus; assay: Hypotensive activity in anaesthetized albino rat assessed as change in systolic arterial blood pressure at 5 mg/kg, ip after 15 mins relative to control; details: route intraperitoneal
[11] = system: Rattus norvegicus; assay: Toxicity in anaesthetized albino rat assessed as change in heart rate at 15 mg/kg, ip after 5 mins relative to control; assay type: organism-based; set-up: dose 15 mg/kg, route intraperitoneal; details: in vivo
[12] = system: Rattus norvegicus; assay: Hypotensive activity in anaesthetized albino rat assessed as change in diastolic arterial blood pressure at 5 mg/kg, ip after 15 mins relative to control; details: route intraperitoneal
[13] = system: Rattus norvegicus; assay: Hypotensive activity in anaesthetized albino rat assessed as reduction of adrenaline-induced increase in diastolic arterial blood pressure at 3 ug/kg, iv administered 30 mins before adrenaline challenge measured after 1 hr relative to control; assay type: functional; set-up: scale not given: the % may be the effect or the level left; in short: as §2
[14] = system: Rattus norvegicus; assay: Hypotensive activity in anaesthetized albino rat assessed as reduction of adrenaline-induced increase in diastolic arterial blood pressure at 3 ug/kg, iv administered 30 mins before adrenaline challenge measured after 30 mins relative to control; assay type: functional; set-up: scale not given: the % may be the effect or the level left; in short: as §2
[15] = system: Rattus norvegicus; assay: Hypotensive activity in anaesthetized albino rat assessed as change in diastolic arterial blood pressure at 5 mg/kg, ip after 5 mins relative to control; assay type: functional; details: route intraperitoneal; in short: as §1
[16] = system: Rattus norvegicus; assay: Hypotensive activity in anaesthetized albino rat assessed as reduction of adrenaline-induced increase in systolic arterial blood pressure at 3 ug/kg, iv administered 30 mins before adrenaline challenge measured after 1 hr relative to control; assay type: functional; set-up: scale not given: the % may be the effect or the level left; in short: as §2
[17] = system: Rattus norvegicus; assay: Toxicity in anaesthetized albino rat assessed as change in heart rate at 60 mg/kg, ip after 5 mins relative to control; assay type: organism-based; set-up: dose 60 mg/kg, route intraperitoneal; details: in vivo
[18] = system: Rattus norvegicus; assay: Hypotensive activity in anaesthetized albino rat assessed as change in systolic arterial blood pressure at 15 mg/kg, ip; assay type: functional, organism-based; set-up: dose 15 mg/kg; details: TDE = time-dependent effect
[19] = system: Rattus norvegicus; assay: Hypotensive activity in anaesthetized albino rat assessed as change in diastolic arterial blood pressure at 5 mg/kg, ip; details: TDE = time-dependent effect

CC1(C)CC(=O)C2=C(C1)N(c1ccc(Cl)cc1)CN(c1ccc(OCC(=O)N/N=C/c3cccc([N+](=O)[O-])c3)cc1)C2
Activity [1]: inactive | Activity [2]: inactive

CC1(C)CC(=O)C2=C(C1)N(c1ccc(Cl)cc1)CN(c1ccc(Br)cc1)C2
Activity [1]: inactive | Activity [2]: inactive

CC1(C)CC(=O)C2=C(C1)N(c1ccc(Cl)cc1)CN(c1ccc(O)cc1)C2
Activity [3]: 0% | Activity [4]: 17% | Activity [5]: 0% | Activity [6]: -3% | Activity [7]: -5% | Activity [8]: 0% | Activity [9]: 0% | Activity [10]: 0% | Activity [11]: 0% | Activity [12]: 0% | Activity [13]: 16% | Activity [14]: 10% | Activity [15]: 0% | Activity [16]: 17%

Cc1ccc(/C=N/NC(=O)COc2ccc(N3CC4=C(CC(C)(C)CC4=O)N(c4ccc(Cl)cc4)C3)cc2)cc1
Activity [3]: -2% | Activity [4]: -11% | Activity [5]: -17.8% | Activity [6]: -39.3% | Activity [7]: -37.5% | Activity [8]: -29.16% | Activity [9]: -6.3% | Activity [10]: -21.4% | Activity [11]: -5% | Activity [12]: -25% | Activity [17]: -6.3% | Activity [13]: -28.5% | Activity [14]: -19% | Activity [15]: -25% | Activity [16]: -22%

Cc1ccc(N2CC3=C(CC(C)(C)CC3=O)N(c3ccc(Cl)cc3)C2)cc1
Activity [3]: 0% | Activity [4]: -11% | Activity [5]: 0% | Activity [6]: -6% | Activity [7]: -18.7% | Activity [8]: -6.25% | Activity [9]: 0% | Activity [10]: 0% | Activity [11]: 0% | Activity [18]: tde | Activity [12]: 0% | Activity [17]: 0% | Activity [13]: 0% | Activity [19]: tde | Activity [14]: -8% | Activity [15]: 0% | Activity [16]: 0%

CC1(C)CC(=O)C2=C(C1)N(c1ccc(Cl)cc1)CN(c1ccccc1F)C2
Activity [1]: inactive | Activity [2]: inactive

COc1cc2nc(N3CCN(C(=O)c4ccco4)CC3)nc(N)c2cc1OC [PRAZOSIN]
Activity [3]: 30% | Activity [4]: -11% | Activity [5]: -20.8% | Activity [6]: -33.3% | Activity [7]: -38.8% | Activity [8]: -27.7% | Activity [9]: 16% | Activity [10]: -29.2% | Activity [11]: 26% | Activity [12]: -22.22% | Activity [17]: -5.1% | Activity [13]: 0% | Activity [14]: -8% | Activity [15]: -22.22% | Activity [16]: 0%

CC1(C)CC(=O)C2=C(C1)N(c1ccc(Cl)cc1)CN(c1ccc(OCC(=O)N/N=C/c3ccccc3Cl)cc1)C2
Activity [1]: inactive | Activity [2]: inactive

COc1ccc(/C=N/NC(=O)COc2ccc(N3CC4=C(CC(C)(C)CC4=O)N(c4ccc(Cl)cc4)C3)cc2)cc1
Activity [1]: inactive | Activity [2]: inactive

CCOC(=O)COc1ccc(N2CC3=C(CC(C)(C)CC3=O)N(c3ccc(Cl)cc3)C2)cc1
Activity [1]: inactive | Activity [2]: inactive

CC1(C)CC(=O)C2=C(C1)N(c1ccc(Cl)cc1)CN(c1ccc(OCC(=O)N/N=C/c3ccc([N+](=O)[O-])cc3)cc1)C2
Activity [3]: 0% | Activity [4]: -10% | Activity [5]: -13% | Activity [6]: -26.5% | Activity [7]: -31.25% | Activity [8]: -31.25% | Activity [9]: -2.1% | Activity [10]: -17% | Activity [11]: -2.1% | Activity [12]: -25% | Activity [17]: -6.2% | Activity [13]: -9% | Activity [14]: -9% | Activity [15]: -12.5% | Activity [16]: -5%

CC1(C)CC(=O)C2=C(C1)N(c1ccc(Cl)cc1)CN(c1ccccc1)C2
Activity [3]: 0% | Activity [4]: -7% | Activity [5]: 0% | Activity [6]: -6% | Activity [7]: -7.7% | Activity [8]: -7.7% | Activity [9]: 6.25% | Activity [10]: 0% | Activity [11]: 0% | Activity [18]: tde | Activity [12]: 0% | Activity [17]: 12% | Activity [13]: 0% | Activity [19]: tde | Activity [14]: -9% | Activity [15]: 0% | Activity [16]: 0%

CC1(C)CC(=O)C2=C(C1)N(c1ccc(Cl)cc1)CN(c1ccc(OCC(=O)N/N=C/c3ccc(Br)cc3)cc1)C2
Activity [1]: inactive | Activity [2]: inactive

CC1(C)CC(=O)C2=C(C1)N(c1ccc(Cl)cc1)CN(c1ccc(OCC(=O)N/N=C/c3ccc(Cl)cc3)cc1)C2
Activity [1]: inactive | Activity [2]: inactive

CC1(C)CC(=O)C2=C(C1)N(c1ccc(Cl)cc1)CN(c1ccc(Cl)cc1)C2
Activity [3]: 0% | Activity [5]: 17.8% | Activity [6]: 32.4% | Activity [7]: 28% | Activity [8]: 28% | Activity [9]: 6% | Activity [10]: 23% | Activity [11]: 0% | Activity [18]: tde | Activity [12]: 25% | Activity [17]: 6% | Activity [19]: tde | Activity [15]: 18.2%

CC1(C)CC(=O)C2=C(C1)N(c1ccc(Cl)cc1)CN(c1ccc(OCC(=O)NN)cc1)C2
Activity [1]: inactive | Activity [2]: inactive

CC1(C)CC(=O)C2=C(C1)N(c1ccc(Cl)cc1)CN(c1ccc(F)cc1)C2
Activity [1]: inactive | Activity [2]: inactive

CC1(C)CC(=O)C2=C(C1)N(c1ccc(Cl)cc1)CN(c1ccc(OCC(=O)N/N=C/c3ccccc3)cc1)C2
Activity [3]: 0% | Activity [4]: -7% | Activity [5]: -19% | Activity [6]: -13% | Activity [7]: -20% | Activity [8]: -15% | Activity [9]: 0% | Activity [10]: -13% | Activity [11]: -4% | Activity [12]: -10% | Activity [17]: 0% | Activity [13]: -7% | Activity [14]: -6% | Activity [15]: -10% | Activity [16]: -7%

COc1cccc(/C=N/NC(=O)COc2ccc(N3CC4=C(CC(C)(C)CC4=O)N(c4ccc(Cl)cc4)C3)cc2)c1
Activity [1]: inactive | Activity [2]: inactive

CC1(C)CC(=O)C2=C(C1)N(c1ccc(Cl)cc1)CN(c1ccc(OCC(=O)N/N=C/c3cccc(Br)c3)cc1)C2
Activity [1]: inactive | Activity [2]: inactive

CC1(C)CC(=O)C2=C(C1)N(c1ccc(Cl)cc1)CN(c1ccc(OCC(=O)N/N=C/c3ccc(Cl)cc3Cl)cc1)C2
Activity [1]: inactive | Activity [2]: inactive

— ChEMBL document CHEMBL1287656, “New octahydroquinazoline derivatives: synthesis and hypotensive activity” (Eur J Med Chem, 2010)
